Data set [1] is described as follows: Inhibition of amyloid beta (1 to 40) fibril formation assessed as fold increase in lag time for aggregate formation at 1:1 protein to compound ratio by thioflavin T fluorescence assay relative to untreated control. The method in brief: (§1)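 HFIP-pretreated synthetic Aβ1-40 (DMSO stock) was used at 20 μM with compound at 1:1 or 1:0.1 peptide:compound ratios. The mixture contained 10 μM ThT in 10 mM Tris/HCl, 100 mM NaCl, pH 7.4, with 2.5% DMSO final. Fluorescence (ex 440, em 485 nm) was followed over time on aliquots, 2–6 runs on different days. Lag extension was taken as t(+compound)/t(alone), and plateau reduction as a percent decrease versus peptide alone.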

Data set [2] is described as follows: Inhibition of amyloid beta (1 to 40) fibril formation at 1:1 protein to compound ratio by thioflavin T fluorescence assay relative to untreated control. The note with it: concentration not given here. The method in brief: as §1
Data set [3] is described as follows: Inhibition of amyloid beta (1 to 40) fibril formation assessed as lag time for aggregate formation at 1:0.1 protein to compound ratio by thioflavin T fluorescence assay relative to untreated control. The method in brief: as §1
A short description of data set [4]: Inhibition of amyloid beta (1 to 40) fibril formation assessed as lag time for aggregate formation at 1:1 protein to compound ratio by thioflavin T fluorescence assay relative to untreated control. The method in brief: as §1
For data set [5], the target named is T1, Islet amyloid polypeptide (Homo sapiens) (UniProt P10997).
T1 sequence (whole entry): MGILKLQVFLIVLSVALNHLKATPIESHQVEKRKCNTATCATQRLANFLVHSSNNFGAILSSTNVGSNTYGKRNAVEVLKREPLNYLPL
Briefly: Inhibition of IAPP fibril formation assessed as fold increase in lag time for aggregate formation at 1:10 protein to compound ratio by thioflavin T fluorescence assay relative to untreated control. An outline of the steps: (§2)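 IAPP was made synthetic with an amidated C-terminus, pretreated with HFIP, and taken up in DMSO. It was used at 5 μM with 10 μM ThT in 10 mM Tris/HCl, 100 mM NaCl, pH 7.4, with 2.5% DMSO final. Compound was added at a 1:10 peptide:compound ratio. Fluorescence was read over time (ex 440, em 485 nm), 2–6 runs on different days. Lag extension was calculated as t(+compound)/t(alone). Plateau reduction was (F − F+compound)/F × 100%.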

Data set [6] deals with T1, Islet amyloid polypeptide (Homo sapiens). As to the kind of experiment: Inhibition of IAPP fibril formation assessed as inhibition of aggregate formation at 1:10 protein to compound ratio by thioflavin T fluorescence assay relative to untreated control. The following applies: concentration not given here. The method in brief: as §2
Data set [7] can be described thus: Inhibition of amyloid beta (1 to 40) fibril formation assessed as appearance of spherical aggregates at 1:1 protein to compound ratio after 1 to 2 days by transmission electron microscopy analysis. The method in brief:
(§3)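 Aβ1-40 and compound were incubated at a 1:1 ratio in 10 mM Tris·HCl, 100 mM NaCl, pH 7.4, under the ThT assay conditions. Aliquots were taken after 1 day, 2 days and 2 weeks. They were adsorbed onto carbon-coated grids for 2 min, negatively stained, and imaged by TEM.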

Data set [8] is described as follows: Inhibition of amyloid beta (1 to 40) fibril formation assessed as appearance of spherical aggregates at 1:1 protein to compound ratio after 2 weeks by transmission electron microscopy analysis. An outline of the steps:
as §3

A short description of data set [9]: Inhibition of amyloid beta (1 to 40) fibril formation assessed as appearance of spherical aggregates at 1:01 protein to compound ratio after 1 to 2 days by transmission electron microscopy analysis.
A short description of data set [10]: Inhibition of amyloid beta (1 to 40) fibril formation assessed as appearance of spherical aggregates at 1:01 protein to compound ratio after 2 weeks by transmission electron microscopy analysis.
Data set [11] concerns the target T1, Islet amyloid polypeptide (Homo sapiens). Briefly: Inhibition of IAPP fibril formation at 1:10 protein to compound ratio after 3 hrs by transmission electron microscopy analysis. The method in brief: (§4)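 IAPP and compound (1:10) were incubated under the ThT assay conditions: 10 mM Tris·HCl, 100 mM NaCl, pH 7.4. Aliquots were taken at 3 h and 24 h, adsorbed onto carbon-coated copper grids for 2 min, negatively stained, and imaged by transmission electron microscopy.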

Data set [12] shares this target. As to the kind of experiment: Inhibition of IAPP fibril formation at 1:10 protein to compound ratio after 24 hrs by transmission electron microscopy analysis. An outline of the steps:
as §4

Data set [13] in a line: Binding affinity to amyloid beta (1 to 40) assessed as negative chemical shift at 1 mM by 2D NOESY spectroscopy analysis. The method in brief: (§5)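 Synthetic C-terminally amidated Aβ1-40 was studied by NMR in 50 mM sodium phosphate, 150 mM NaCl, pH 7.0, with 10% D2O. 2D NOESY spectra were recorded with a 0.2 s mixing time.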
Data set [14] is described as follows: Binding affinity to amyloid beta (1 to 40) at 1 mM by STD-NMR spectroscopy. The method in brief:
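1D saturation transfer difference NMR was run in 50 mM sodium phosphate, 150 mM NaCl, pH 7.0, 10% D2O. Compound was at 1 mM and Aβ1-40 at 0.25 mM. Saturation used a cascade of Gaussian selective pulses (50 ms each, B1 0.16 kHz) lasting 2 s in total, applied alternately at -1 and +30 ppm. Compound-alone spectra served as control.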

A short description of data set [15]: Binding affinity to amyloid beta (1 to 40) at 1:20 protein to compound ratio up to 1 hr by STD-NMR spectroscopy. An outline of the steps:
(§6)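 STD-NMR used diluted Aβ1-40 (30 μM) at a 1:20 peptide:compound ratio, followed over time. Buffer was 50 mM sodium phosphate, 150 mM NaCl, pH 7.0, 10% D2O. A cascade of Gaussian selective pulses (50 ms, B1 0.16 kHz, 2 s total) was applied alternately at -1 and +30 ppm.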

A short description of data set [16]: Binding affinity to amyloid beta (1 to 40) at 1:20 protein to compound ratio after 2 weeks by STD-NMR spectroscopy. The method in brief: as §6
Data set [17] is described as follows: Solubility of compound in water. The following applies: buffer. Format: physicochemical.
Data set [18] in a line: Binding affinity to amyloid beta (1 to 40) assessed as negative chemical shift by NMR spectroscopy analysis. The method in brief: as §5

Each structure is given as a SMILES string. The source made the active and inactive calls. The calls are words filed in the database; no cut-off is given here. Numbered stars: 1 amine (or outer) side, 2 acyl side, 3 side chain; on linkers, the order of the positions; unused ones are H or OH. Square brackets hold non-standard residues; d marks the D form. Peptide text beside a SMILES is read from it. * marks the point of attachment. X1 = O=C(CCOC[C@H]1O[C@@H](OCCCN[*:1])[C@H](O)[C@@H](O)[C@@H]1O)[*:2]; X2 = O=C(CCOC[C@H]1O[C@@H](OCCN[*:1])[C@H](O)[C@@H](O)[C@@H]1O)[*:2]; X3 = O=C(CCOC[C@H]1O[C@H](OCCCN[*:1])[C@H](O)[C@@H](O)[C@@H]1O)[*:2]; X4 = O=C(CCOC[C@H]1O[C@H](OCCN[*:1])[C@H](O)[C@@H](O)[C@@H]1O)[*:2]; Boc = CC(C)(C)OC(=O)*

Consider `COC(=O)[C@H](CC(C)C)NC(=O)[C@@H](NC(=O)CCOC[C@H]1O[C@@H](OCCCNC(=O)[C@@H](NC(=O)[C@H](C)NC(=O)OC(C)(C)C)C(C)C)[C@H](O)[C@@H](O)[C@@H]1O)C(C)C` (Boc-AV[X1]VL-OMe), for which the results for the fold change (FC) in data set [1] and in data set [5] were 3 and 1, respectively. Besides, the inhibition stood at 52% in [2] and 5% in [6]. Further, the TIME is 26 h in [3] and 41 h in data set [4]. Also, the inhibition result in data set [7], in data set [8] and in data set [9] was “Active” each time. Moreover, the inhibition entry in data set [10], in data set [11] and in data set [12] was “inactive” in each case. Further, the result in data set [13], in data set [14] and in data set [16] was Active. Further, the result in data set [15] and in [18] was inactive. Moreover, the solubility entry in [17] was “soluble”.
For `COC(=O)[C@H](CC(C)C)NC(=O)[C@@H](NC(=O)CCOC[C@H]1O[C@@H](OCCNC(=O)[C@@H](NC(=O)[C@H](C)NC(=O)OC(C)(C)C)C(C)C)[C@H](O)[C@@H](O)[C@@H]1O)C(C)C` (Boc-AV[X2]VL-OMe), the fold change (FC) is 3.4 in [1] and 1 in data set [5]. Moreover, the values for the inhibition in [2] and in data set [6] were 40% and 1%, respectively. For the same compound, the solubility result in [17] is “soluble”.
The like results for `COC(=O)[C@H](CC(C)C)NC(=O)[C@@H](NC(=O)CCOC[C@H]1O[C@H](OCCCNC(=O)[C@@H](NC(=O)[C@H](C)NC(=O)OC(C)(C)C)C(C)C)[C@H](O)[C@@H](O)[C@@H]1O)C(C)C` (Boc-AV[X3]VL-OMe) were, in that order, 3.4, 1, 60%, 9% and “soluble”.
`COC(=O)[C@H](CC(C)C)NC(=O)[C@@H](NC(=O)CCOC[C@H]1O[C@H](OCCNC(=O)[C@@H](NC(=O)[C@H](C)NC(=O)OC(C)(C)C)C(C)C)[C@H](O)[C@@H](O)[C@@H]1O)C(C)C` (Boc-AV[X4]VL-OMe): in [1], the fold change (FC) turned out to be 3.4. Besides, the inhibition in data set [2] was 22%. Further, in data set [17], the solubility result is reported as “soluble”.

In general, inhibition refers to the change of the read-out against control, counted positive when it falls.

Values taken from ChEMBL document CHEMBL1914311, “Sugar-based peptidomimetics inhibit amyloid β-peptide aggregation” (Eur J Med Chem, 2011).
